# How the values were obtained:
# [1] = system: MS2 coat protein; experiment: apparent Kd, MS2 coat protein; higher = weaker binding; RNA-MaP array; tryptophan 2.4 mM where present
# In short: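 In 100 mM Tris-HCl pH 7.5, 80 mM KCl, 4 mM MgCl2, BSA, DTT, yeast tRNA and Tween-20, SNAP-549-labelled MS2 coat protein was titrated from 0.7 or 1.5 nM, doubling to 3 µM, over designs transcribed by stalled E. coli RNA polymerase on Illumina sequencing-chip clusters. This was done first without ligand, then with ligand held constant. After green signal was normalised to red-channel RNA signal and control-cluster median Fmax, the apparent Kd was taken as the median of filtered per-cluster binding-curve fits.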
# [2] = system: MS2 coat protein; experiment: apparent Kd, MS2 coat protein; higher = weaker binding; RNA-MaP array
# In short: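 Binding of fluorescently labeled MS2 coat protein, at 1.5 nM to 3 μM and room temperature, was measured with or without input ligand on designed RNAs transcribed on an Illumina sequencing chip from sequenced DNA templates. Apparent Kd was defined as the median of per-cluster binding-curve fits. No design measured on fewer than 10 clusters was kept.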
# [3] = designed as: ON switch for tryptophan, no ligand
# [4] = ligand present: tryptophan, designed as: ON switch for tryptophan
# [5] = designed as: OFF switch for tryptophan, no ligand
# [6] = ligand present: tryptophan, designed as: OFF switch for tryptophan
# [7] = designed as: OFF switch for flavin mononucleotide, no ligand
# [8] = ligand present: flavin mononucleotide, designed as: OFF switch for flavin mononucleotide
# [9] = designed as: ON switch for flavin mononucleotide, no ligand
# [10] = ligand present: flavin mononucleotide, designed as: ON switch for flavin mononucleotide
sequence,measurement,setting,value
CAUGGCUGUGCGGCCGCCACUGGCUCAUCCUGCAUUACAUGAGGAUCACCCAUGUUGCGGCCUCCCAGGACCGGGCAUAGCCUGA,apparent Kd,[1]; [3],300 nM
same,apparent Kd,[1]; [4],139 nM
CAUGUGAAAAUAAGAAGAAGAAGAAUAAAUCGAGGACCGGUACGGCCGCCACUCGUCGAAUCACAUGAGGAUCACCCAUGUAGCC,apparent Kd,[1]; [5],65.1 nM
same,apparent Kd,[1]; [6],50.9 nM
CCAUCUACAUCGGCCGCCACUGAACCAAGGAGACAUGAGGAUCACCCAUGUAUGGGAAACCAUCAUAGGACCGGGAUGAUCUACC,apparent Kd,[1]; [3],113 nM
same,apparent Kd,[1]; [4],122 nM
CCGGCCAAUUAGAAAUUAAUUGGCCGGAAACGAGGACCGGUACGGCCGCCACUCGUGGCGGGAGAAACAUGAGGAUCACCCAUGU,apparent Kd,[1]; [5],40 nM
same,apparent Kd,[1]; [6],26 nM
CGUAUUGGAAACAGUACGAGUGAUCCGGUCCGAGGACCGGUACGGCCGCCACUCGAAAUUAAUAAACAUGAGGAUCACCCAUGUA,apparent Kd,[1]; [5],17.8 nM
same,apparent Kd,[1]; [6],26.8 nM
CUAGACUGUGCGGCCGCCACUGGCUCAUCCUGCAUUACAUGAGGAUCACCCAUGUUGCGGCCUCCCAGGACCGGGCAUAGUCUGC,apparent Kd,[1]; [3],329 nM
same,apparent Kd,[1]; [4],105 nM
CUCAUCCACGCGGCCGCCACUAUAUUGUGGUGUGAAUGUGACGUAUUACAUGAGGAUCACCCAUGUAGGACCGGGCGUGGAUGAG,apparent Kd,[1]; [5],75.4 nM
same,apparent Kd,[1]; [6],168 nM
GAUUUAACAAAAGUUAGAUCAGUGGGUGAACGAGGACCGGUACGGCCGCCACUCGGACAUGAGGAUCACCCAUGUCCAUGUGAAA,apparent Kd,[1]; [5],17.8 nM
same,apparent Kd,[1]; [6],43.1 nM
GCUACAUGAGGAUCACCCAUGUAUGCGAGCCGAGGACCGGUACGGCCGCCACUCGCUUAACAUGAGGAUCACCCAUGUUGCUCGG,apparent Kd,[1]; [3],40.9 nM
same,apparent Kd,[1]; [4],43.6 nM
GCUAGGUCUACGGCCGCCACUAGACAUGGGUAAGACAUGAGGAUCACCCAUGUACUACGAGUGCAUAGGACCGGGUAGACCUAGC,apparent Kd,[1]; [3],326 nM
same,apparent Kd,[1]; [4],53.5 nM
GGAGUAGGAAACUAUUCCAAUCCUCGUGAACGAGGACCGGUACGGCCGCCACUCGAUAAAUAAAUACAUGAGGAUCACCCAUGUA,apparent Kd,[1]; [5],24.4 nM
same,apparent Kd,[1]; [6],50.2 nM
UCGUCACAUGUUAGGAUAUUGCUAGGAUCCUAGAACAAGAAGGAACAUGAGGAUCACCCAUGUCAGUGAAUCAU,apparent Kd,[2]; [7],23 nM
same,apparent Kd,[2]; [8],36 nM
UCGUUGCCAUGAGGAUAUCGUGUCAAGACAGGCAAGUGACCGUACAUGAGGAUCACCCAUGUAAACGAGAAGGCAUAGUCAUGG,apparent Kd,[2]; [7],17 nM
same,apparent Kd,[2]; [8],13.9 nM
UCUAUACAUGAGGAUCACCCAUGUCAGGAUAUAAGCACCGGGCGAUUGUCACGCGGCCUUAGAAGGGACAGGAA,apparent Kd,[2]; [7],17.4 nM
same,apparent Kd,[2]; [8],28.8 nM
UCUAUGUUAGGAUAUCUGUUGCAUGCCUGGCCGCGAUGCAAAGAGAAGGAACAUGAGGAUCACCCAUGUCAUAU,apparent Kd,[2]; [7],19.3 nM
same,apparent Kd,[2]; [8],41.6 nM
UCUGUGAUCAACAUGAGGAUCACCCAUGUUACCACCUCUAGGCAGGAUAUGAGCGUACUAAGAAGUCAGAAGGGCCUUUUUACG,apparent Kd,[2]; [9],18.3 nM
same,apparent Kd,[2]; [10],10.1 nM
UGACUAAAGGAGAAGGGCCACUCCAUUACUUCGGCAGGAUAUCCAUAAACAUGAGGAUCACCCAUGUACAUACAUUGGACGGCG,apparent Kd,[2]; [9],8.62 nM
same,apparent Kd,[2]; [10],7.73 nM
UGAGUAAGCGAGGAUAUUGGGCGCGUACGUGGUCAAGAAGGCGCAACAUGAGGAUCACCCAUGUGCUUCUCUUG,apparent Kd,[2]; [7],15.7 nM
same,apparent Kd,[2]; [8],29.2 nM
UGGUAGCCACACUUCAAACAUCGACAAGAUACCAGUUAAUCAACGAACCCUUGGCAGCUUCGUACAUGAGGAUCACCCAUGUGGA,apparent Kd,"[2]; designed as: OFF switch for theophylline, no ligand",18.2 nM
same,apparent Kd,"[2]; ligand present: theophylline, designed as: OFF switch for theophylline",23 nM
UGUACAUGAGGAUCACCCAUGUUUGUAUCUUUAUCCGCGCGCAGAAGGUAGCCCAUGGAGACAGCUAAGGAUAUGCGUCACAUA,apparent Kd,[2]; [7],21.5 nM
same,apparent Kd,[2]; [8],8.83 nM
UGUUUUAAAGAGGAUAUGACAACGGUUCCACCGUCAGAAGGCUUUACAUGAGGAUCACCCAUGUACUGGAGUGA,apparent Kd,[2]; [7],17.3 nM
same,apparent Kd,[2]; [8],81.9 nM
UUACAGAAAGGAUAUACAUGAGGAUCACCCAUGUAGUAUGAGUUGGUGAGAGUUCGUGGUAGAAGGUUCCGCAA,apparent Kd,[2]; [7],53 nM
same,apparent Kd,[2]; [8],55.2 nM
UUAGGUUAUAAAGUGACAUGAGGAUCACCCAUGUGCUCACAGAGAAGGUUAUACCUACAGGCUAUAAAGGAUAUCUCCUAAAUU,apparent Kd,[2]; [7],12.3 nM
same,apparent Kd,[2]; [8],8.73 nM
UUCAUGUUAGGAUAUAGUGUAAGAGCGGGCGGGACUCUAUUCUAGAAGGAACAUGAGGAUCACCCAUGUUAAGG,apparent Kd,[2]; [7],213 nM
same,apparent Kd,[2]; [8],124 nM
UUUGCUACCUAGAAGGCUGACGAGACAUGAGGAUCACCCAUGUUGGAAAUUCUUACGGCAAUGGCAGAGGAUAUAGGACGAAAA,apparent Kd,[2]; [7],7.66 nM
same,apparent Kd,[2]; [8],11.3 nM
UUUUUUUAACAGAAGGACAGACAUAUGAGGGACAUGAGGAUCACCCAUGUGUGCUCGCGUAGGCUGUAGGAUAUGUAGUGCUGG,apparent Kd,[2]; [7],11.2 nM
same,apparent Kd,[2]; [8],8.19 nM

# — the EternaBench riboswitch data
